For data set [1], the system named is Bel-7402. Nature of the data set: Cell cycle arrest in human Bel7402 cells assessed as accumulation at S phase at 2 uM after 48 hrs by propidium iodide staining based flow cytometry (reference value: 8.78%). The class given is functional.
Data set [2] relates to Bel-7402. Nature of the data set: Cell cycle arrest in human Bel7402 cells assessed as accumulation at G1 phase at 2 uM after 48 hrs by propidium iodide staining based flow cytometry (reference value: 34.61%). The format is functional.
The subject of data set [3] is Bel-7402. Nature of the data set: Cytotoxicity against human Bel7402 cells at 10 to 50 uM after 24 hrs by LDH assay. The class given is functional, cell-based. The procedure, abridged:
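Membrane integrity assay on MCF-7 and Bel-7402 cells seeded at ~5 × 10^3 per well for 24 h, then given compounds at 10, 20 or 50 μM. Culture medium collected and assayed with CytoTox-ONE LDH reagent for 10 min, followed by stop solution. Fluorescence read at Ex 560/Em 590 nm. Expressed as percentage of unstimulated cells.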

Data set [4] relates to MCF7. In words: Induction of apoptosis in human MCF7 cells assessed as necrotic cells at 0.5 uM after 24 hrs by Annexin-V FITC/propidium iodide staining based flow cytometry (reference value: 0.102%). The class given is functional.
The test system of data set [5] is MCF7. In words: Cell cycle arrest in human MCF7 cells assessed as accumulation at G1 phase at 0.25 uM after 48 hrs by propidium iodide staining based flow cytometry (reference value: 49.77%). The class given is functional. The procedure, abridged:
(§1)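 MCF-7 cells, 5 × 10^4 per well, seeded overnight, then exposed to 0.125–1 μM compound, or DMSO, for 48 h. Ethanol-fixed (70%, −20 °C, 12 h) and stained with PI/RNase at 37 °C for 30 min. Phase distribution determined by flow cytometry.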

Another data set has as its system KB 3-1. In words: Antiproliferative activity against human KB-3-1 cells after 48 hrs by MTT assay. The format is functional, cell-based. The note with it: KB 3-1, 48 h. The gist of the method:
(§2)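 Colorimetric MTT assay. KB-3-1, NCI-H460 and Bel-7404 cells were seeded at 4000 cells/well; resistant KB/CP4, NCI-H460/MX20 and Bel-7404/CP20 were seeded at 7000 cells/well. Cells were pre-incubated 24 h at 37 °C, 5% CO2, then exposed to a compound concentration series for 48 h with DMSO ≤0.25%. Absorbance read at 570 nm. Quadruplicate wells, three repeats; means ± SD.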

Data set [6] concerns MCF7. Nature of the data set: Induction of apoptosis in human MCF7 cells assessed as necrotic cells at 1 uM after 24 hrs by Annexin-V FITC/propidium iodide staining based flow cytometry (reference value: 0.102%). The format is functional.
Data set [7] concerns MCF7. In words: Cell cycle arrest in human MCF7 cells assessed as accumulation at S phase at 0.5 uM after 48 hrs by propidium iodide staining based flow cytometry (reference value: 37.18%). The class given is functional. The gist of the method:
as §1

Data set [8] addresses T1, M-phase inducer phosphatase 3 (Homo sapiens) (UniProt P30307).
T1 sequence (whole entry): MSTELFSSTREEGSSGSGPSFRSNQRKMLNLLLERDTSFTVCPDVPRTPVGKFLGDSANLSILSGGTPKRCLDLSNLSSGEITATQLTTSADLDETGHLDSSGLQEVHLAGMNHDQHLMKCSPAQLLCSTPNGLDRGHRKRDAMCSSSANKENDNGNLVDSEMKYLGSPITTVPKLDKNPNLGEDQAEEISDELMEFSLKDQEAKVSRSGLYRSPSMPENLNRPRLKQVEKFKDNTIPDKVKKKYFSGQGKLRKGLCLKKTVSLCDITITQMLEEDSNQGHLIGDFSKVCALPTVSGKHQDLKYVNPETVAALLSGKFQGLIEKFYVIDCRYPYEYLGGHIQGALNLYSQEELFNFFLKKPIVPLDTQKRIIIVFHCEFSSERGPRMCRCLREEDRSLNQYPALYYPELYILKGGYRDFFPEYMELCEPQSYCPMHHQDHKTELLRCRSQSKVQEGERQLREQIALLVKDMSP
Nature of the data set: Induction of cdc25c phosphorylation in human MCF7 cells after 48 hrs by Western blot method. The class given is cell-based. The procedure, abridged:
(§3)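 MCF-7 cells were treated at 0, 0.125, 0.25, 0.5 or 1 μM for 48 h, washed in ice-cold PBS and lysed on ice for 20 min. Lysates were spun at 13,000 g, 4 °C. 20 μg protein was run on SDS-PAGE and blotted to PVDF, probed overnight at 4 °C with primary antibodies, then with fluorescent secondary antibodies. Band density was expressed relative to β-actin; three independent experiments.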

Data set [9] is described as follows: Antiproliferative activity against human NCI-H460/MX20 cells after 48 hrs by MTT assay. The format is functional, cell-based. The note with it: NCI-H460/MX20, 48 h. The gist of the method: as §2
Data set [10] has as its system MCF7. Nature of the data set: Induction of apoptosis in human MCF7 cells assessed as increase in cytochrome c protein expression at 0.5 to 1 uM after 48 hrs by Western blot method. The format is functional, cell-based. The gist of the method: as §3
Data set [11] has as its system MCF7. In words: Inhibition of colony formation in human MCF7 cells incubated for 24 hrs measured after 10 days by crystal violet staining based microscopic method. The format is functional, cell-based. The gist of the method: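 MCF-7 cells were plated at 3 × 10^2 per well and left overnight, then exposed to 0, 75, 150 or 300 nM (DMSO vehicle) for 24 h. Medium was removed and cells grew a further 10 days. Colonies were fixed in methanol for 15 min, stained with 0.1% crystal violet for 15 min and counted; a colony was >50 cells. At least three independent experiments, mean ± SD.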

For data set [12], the system named is MCF7. Nature of the data set: Induction of apoptosis in human MCF7 cells assessed as necrotic cells at 0.125 uM after 24 hrs by Annexin-V FITC/propidium iodide staining based flow cytometry (reference value: 0.102%). The format is functional.
Data set [13] relates to Mus musculus. Nature of the data set: Nephrotoxicity in Balb/c nude mouse xenografted with human MCF7 cells assessed as morphological changes in kidney at 20 mg/kg/day, iv for 4 weeks by hematoxylin and eosin staining based microscopic method. The format is toxicity, organism-based. The note with it: in vivo, 672 h. The procedure, abridged: (§4)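 Male BALB/c nude mice aged six weeks received 1 × 10^6 MCF-7 cells subcutaneously in the right flank. After 7 d they were randomized and dosed 20 mg/kg iv once daily in 10% DMF/2% poloxamer/88% saline; saline control. Heart, liver, spleen, lung and kidney were fixed in 4% paraformaldehyde, paraffin-embedded, sectioned at 5 μm, H&E stained and examined microscopically.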

The subject of data set [14] is Mus musculus. In words: Toxicity in Balb/c nude mouse xenografted with human MCF7 cells assessed as changes in body weight at 20 mg/kg/day, iv for 4 weeks measured once in 2 days during compound dosing. The class given is organism-based. Conditions: in vivo. The procedure, abridged:
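Mice received 1 × 10^6 tumor cells subcutaneously in the right flank: MCF-7 in male BALB/c nude mice aged six weeks, H22 in male ICR mice aged five weeks. After 7 d they were randomized (six or eight per group). Dosing was 20 mg/kg iv daily in 10% DMF/2% poloxamer/88% saline for 21 or 28 days; saline control. Body weight was recorded every 2 days.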

In data set [15] the test system is Mus musculus. In words: Toxicity in Balb/c nude mouse xenografted with human MCF7 cells assessed as morphological changes in lungs at 20 mg/kg/day, iv for 4 weeks by hematoxylin and eosin staining based microscopic method. Conditions: in vivo, 672 h. The class given is organism-based. The gist of the method:
as §4

The subject of data set [16] is MCF7. In words: Cell cycle arrest in human MCF7 cells assessed as accumulation at S phase at 0.125 uM after 48 hrs by propidium iodide staining based flow cytometry (reference value: 37.18%). The format is functional. The procedure, abridged: as §1

The source made the active and inactive calls. The calls are words filed in the database; no cut-off is given here.

In the case of `C=C1C(=O)[C@]23[C@H](OC(=O)/C=C/c4ccccc4)[C@H]1CC[C@H]2[C@]12C=CCC(C)(C)[C@H]1[C@H](O)[C@]3(O)OC2`, the Activity in the data set with Bel-7402 [1] was 10.78%; in the data set with Bel-7402 [2], 31.15%; in the data set with MCF7 [4], 2.18%; in the data set on MCF7 [5], 49.37%; in the data set on MCF7 [6], 1.14%; in the data set with MCF7 [7], 31.9%. For the same compound, the Activity result in data set [8] is “Dose-dependent effect”; in the data set on MCF7 [12], 1.14%; in the data set on Mus musculus [13], “Non-Toxic”; in the data set with Mus musculus [14], “Non-Toxic”; with Mus musculus [15] it was “Non-Toxic”; in the data set on MCF7 [16], 33.93%. In the data set on Bel-7402 [3], the result was inactive. The IC50 was determined as 5.7 µM with KB 3-1 and 13.6 µM in data set [9]. In the data set on MCF7 [10], the result was Active. The inhibition result with MCF7 [11] was “Dose-dependent effect”.

For the origin of these results see ChEMBL document CHEMBL3997810, “A Novel Potent Anticancer Compound Optimized from a Natural Oridonin Scaffold Induces Apoptosis and Cell Cycle Arrest through the Mitochondrial Pathway” (J Med Chem, 2017).
